# Legend:
# [1] = test system: LOX IMVI; assay: Antiproliferative activity against human LOXIMVI cells after 48 hrs; type: functional
# Outline: (§1)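 NCI 60-cell screen. Cells were grown in RPMI 1640 with 5% FBS and 2 mM L-glutamine, then plated at 5,000–40,000 cells/well according to doubling time and preincubated for 24 h at 37 °C in 5% CO2. Compounds were dissolved in DMSO at 400× the top final concentration and tested at five 10-fold dilutions from 10−4 to 10−8 M for 48 h. Growth was read spectrophotometrically; GI50 is 50% net protein reduction.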
# [2] = test system: Malme-3M; assay: Antiproliferative activity against human MALME3M cells after 48 hrs; type: functional; outline: as §1
# [3] = test system: SK-MEL-2; assay: Antiproliferative activity against human SKMEL2 cells after 48 hrs; type: functional; conditions: SK-MEL-2, 48 h; outline: as §1
# [4] = test system: SK-MEL-5; assay: Antiproliferative activity against human SKMEL5 cells after 48 hrs; type: functional; conditions: SK-MEL-5, 48 h, read-out: Log LC50 (the source's name) (converted); outline: as §1
# [5] = test system: UACC-62; assay: Antiproliferative activity against human UACC62 cells after 48 hrs; type: functional; conditions: UACC-62, 48 h
# Outline: (§2)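 NCI 60-cell-line screen. Lines grown in RPMI 1640 with 5% fetal bovine serum and 2 mM L-glutamine, plated at 5,000–40,000 cells/well according to doubling time, left 24 h at 37 °C in 5% CO2. Drug stocks in DMSO at 400-fold the top final concentration. Five 10-fold dilutions, 10−4 to 10−8 M, incubated 48 h. Growth read spectrophotometrically as net protein; GI50 taken as 50% reduction.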
# [6] = test system: IGROV-1; assay: Antiproliferative activity against human IGROV1 cells after 48 hrs; type: functional; conditions: IGROV-1, 48 h, read-out: Log TGI (converted); outline: as §1
# [7] = test system: OVCAR-8; assay: Antiproliferative activity against human OVCAR8 cells after 48 hrs; type: functional; conditions: OVCAR-8, 48 h; outline: as §1
# [8] = test system: 786-0; assay: Antiproliferative activity against human 786-0 cells after 48 hrs; type: functional; conditions: 786-0, 48 h; outline: as §1
# [9] = test system: A498; assay: Antiproliferative activity against human A498 cells after 48 hrs; type: functional; conditions: A498, 48 h, read-out: Log TGI (converted); outline: as §1
# [10] = test system: ACHN; assay: Antiproliferative activity against human ACHN cells after 48 hrs; type: functional; outline: as §1
# [11] = test system: SN12C; assay: Antiproliferative activity against human SN12C cells after 48 hrs; type: functional; outline: as §1
# [12] = test system: TK-10; assay: Antiproliferative activity against human TK10 cells after 48 hrs; type: functional; conditions: TK-10, 48 h; outline: as §2
# [13] = test system: HOP-62; assay: Antiproliferative activity against human HOP62 cells after 48 hrs; type: functional; conditions: HOP-62, 48 h; outline: as §1
# [14] = test system: HOP-92; assay: Antiproliferative activity against human HOP92 cells after 48 hrs; type: functional; conditions: HOP-92, 48 h; outline: as §1
# [15] = test system: NCI-H460; assay: Antiproliferative activity against human NCI-H460 cells after 48 hrs; type: functional; conditions: NCI-H460, 48 h; outline: as §1
# [16] = test system: NCI-H522; assay: Antiproliferative activity against human NCI-H522 cells after 48 hrs; type: functional; conditions: NCI-H522, 48 h; outline: as §1
# [17] = test system: HCC 2998; assay: Antiproliferative activity against human HCC2998 cells after 48 hrs; type: functional; conditions: HCC 2998, 48 h; outline: as §1
# [18] = test system: HCT-116; assay: Antiproliferative activity against human HCT116 cells after 48 hrs; type: functional; conditions: HCT-116, 48 h; outline: as §1
# [19] = test system: KM12; assay: Antiproliferative activity against human KM12 cells after 48 hrs; type: functional; conditions: for CC50: read-out: Log LC50 (the source's name) (converted); outline: as §1
# [20] = test system: SW-620; assay: Antiproliferative activity against human SW620 cells after 48 hrs; type: functional; conditions: SW-620, 48 h; outline: as §2
# [21] = test system: SF-295; assay: Antiproliferative activity against human SF295 cells after 48 hrs; type: functional; conditions: SF-295, 48 h; outline: as §1
# [22] = test system: SNB-75; assay: Antiproliferative activity against human SNB75 cells after 48 hrs; type: functional; conditions: SNB-75, 48 h; outline: as §1
# [23] = test system: CCRF-CEM; assay: Antiproliferative activity against human CCRF-CEM cells after 48 hrs; type: functional; outline: as §1
# [24] = Antiproliferative activity against human HL60(TB) cells after 48 hrs; type: functional, HL-60(TB); conditions: HL-60, 48 h
# Outline: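 NCI 60-line panel screen: cells grown in RPMI 1640 with 5% fetal bovine serum and 2 mM L-glutamine, plated at 5,000–40,000 cells/well by doubling time, and preincubated 24 h at 37 °C in 5% CO2. Drugs were solubilised in DMSO at 400-fold the final maximum and tested at five 10-fold dilutions from 10−4 to 10−8 M for 48 h. Net protein was read spectrophotometrically, and the concentration giving 50% reduction was reported as log10 GI50.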
# [25] = test system: K562; assay: Antiproliferative activity against human K562 cells after 48 hrs; type: functional; conditions: K562, 48 h; outline: as §1
# [26] = Antiproliferative activity against human […] cells after 48 hrs; type: functional; outline: as §1
# [27] = read-out: Log LC50 (the source's name) (converted)
compound,measurement,setting,value
CCCCCCCCCCCCCCN[C@@H](C)[C@H](O)c1ccccc1,GI50,[1],1.78 µM
same,LC50,[1],5.89 µM
same,TGI,[1]; read-out: Log TGI (converted),3.24 µM
same,GI50,[2],2.04 µM
same,LC50,[2],6.46 µM
same,TGI,[2]; read-out: Log TGI (converted),3.63 µM
same,GI50,[3],1.78 µM
same,TGI,[3]; read-out: Log TGI (converted),3.72 µM
same,CC50,[4],> 100 µM
same,GI50,[5],1.82 µM
same,LC50,[5],6.31 µM
same,TGI,[5]; read-out: Log TGI (converted),3.39 µM
same,TGI,[6],3.55 µM
same,GI50,[7],1.91 µM
same,TGI,[7]; read-out: Log TGI (converted),4.07 µM
same,GI50,[8],1.58 µM
same,CC50,[8]; [27],5.89 µM
same,TGI,[8]; read-out: Log TGI (converted),3.09 µM
same,TGI,[9],10 µM
same,GI50,[10],1.78 µM
same,CC50,[10]; [27],6.03 µM
same,TGI,[10]; read-out: Log TGI (converted),3.31 µM
same,GI50,[11],1.82 µM
same,LC50 (50% net cell kill),[11],6.76 µM
same,TGI,[11]; read-out: Log TGI (converted),3.47 µM
same,GI50,[12],2 µM
same,CC50,[12]; [27],6.17 µM
same,TGI,[12]; read-out: Log TGI (converted),3.47 µM
same,GI50,[13],1.95 µM
same,CC50,[13]; [27],6.17 µM
same,TGI,[13]; read-out: Log TGI (converted),3.47 µM
same,GI50,[14],1.51 µM
same,TGI,[14]; read-out: Log TGI (converted),3.09 µM
same,GI50,[15],1.91 µM
same,CC50,[15]; [27],6.31 µM
same,TGI,[15]; read-out: Log TGI (converted),3.47 µM
same,GI50,[16],2.04 µM
same,CC50,[16]; [27],7.41 µM
same,TGI,[16]; read-out: Log TGI (converted),3.89 µM
same,GI50,[17],1.82 µM
same,CC50,[17]; [27],5.75 µM
same,TGI,[17]; read-out: Log TGI (converted),3.24 µM
same,GI50,[18],1.86 µM
same,LC50,[18],6.46 µM
same,TGI,[18]; read-out: Log TGI (converted),3.47 µM
same,GI50,"[19]; Homo sapiens, KM12, 48 h",1.86 µM
same,CC50,"[19]; Homo sapiens, KM12, 48 h",6.31 µM
same,CC50,[19],5.62 µM
same,GI50,[20],2.04 µM
same,LC50 (concentration killing 50% of cells),[20],> 100 µM
same,GI50,[21],1.78 µM
same,LC50,[21],6.46 µM
same,TGI,[21]; read-out: Log TGI (converted),3.39 µM
same,GI50,[22],1.7 µM
same,CC50,[22]; [27],6.61 µM
same,TGI,[22]; read-out: Log TGI (converted),3.39 µM
same,GI50,[23],2.4 µM
same,CC50,[23]; [27],> 100 µM
same,TGI,[23]; read-out: Log TGI (converted),5.13 µM
same,GI50,[24],2 µM
same,LC50,[24],8.13 µM
same,TGI,[24]; read-out: Log TGI (converted),3.98 µM
same,GI50,[25],1.66 µM
same,LC50,[25],7.41 µM
same,TGI,[25]; read-out: Log TGI (converted),3.55 µM
same,GI50,[26],2 µM
same,TGI,[26]; read-out: Log TGI (converted),3.8 µM
